Values after ≈ are worked out from the molar mass of the structure shown. Active and inactive are the calls of the source. The rule behind the calls is not given here.
Experiments:
Cytochrome P450 2C19 = Cytochrome P450 2C19 (Homo sapiens, UniProt P33261); experiment: Inhibition of CYP2C19; type: ADME
Rattus norvegicus [1] = experiment: Antidiabetic activity in diet-induced obese Sprague-Dawley rat assessed as decrease in glucose excursion at 3 mg/kg, po administered once daily for 3 weeks by OGTT; type: functional; parameters: scale not given: the % may be the effect or the level left
How it was run: (§1)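 Male Sprague-Dawley DIO rats (n = 10/group), 550–650 g, reverse light/dark cycle, high fat diet from 7 weeks of age; dosed po once daily in Klucel suspension.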

Rattus norvegicus [2] = experiment: Antiobesity activity in diet-induced obese rat assessed as decrease in food intake at 1 mg/kg, po administered once daily for 3 weeks; type: functional; parameters: scale not given: the % may be the effect or the level left
How it was run: (§2)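 Male DIO rats, 19 weeks old, on high fat diet for 12 weeks, dosed po once daily with Klucel (hydroxypropyl cellulose) suspension for 22 days; 10 rats per group. Body weight followed throughout; daily food intake recorded on days 1–3, 8, 9, 15 and 16, values averaged per group.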

[3] = target: T1, Sterol O-acyltransferase 2 (Homo sapiens, UniProt O75908); experiment: Inhibition of human ACAT2 expressed in human HepG2 cells after incubated with compound for 15 mins measured after 1 hr using palmitoyl-1-14C-coenzyme A by TLC assay; type: cell-based
T1 sequence (O75908 whole entry): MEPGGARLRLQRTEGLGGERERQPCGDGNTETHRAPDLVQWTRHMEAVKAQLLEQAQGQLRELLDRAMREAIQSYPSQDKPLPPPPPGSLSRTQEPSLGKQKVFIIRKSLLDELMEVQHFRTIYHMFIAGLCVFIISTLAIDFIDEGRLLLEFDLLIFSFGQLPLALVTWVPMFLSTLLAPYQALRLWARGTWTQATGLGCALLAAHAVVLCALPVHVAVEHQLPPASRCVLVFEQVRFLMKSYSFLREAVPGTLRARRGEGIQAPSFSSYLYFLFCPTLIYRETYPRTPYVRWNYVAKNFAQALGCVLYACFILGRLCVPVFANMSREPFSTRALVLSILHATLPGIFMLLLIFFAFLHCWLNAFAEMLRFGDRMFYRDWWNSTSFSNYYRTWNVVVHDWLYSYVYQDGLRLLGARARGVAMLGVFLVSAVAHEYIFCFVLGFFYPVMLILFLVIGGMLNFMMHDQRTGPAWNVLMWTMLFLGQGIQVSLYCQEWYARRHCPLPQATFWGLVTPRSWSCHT
How it was run: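 HepG2 membranes (mixed ACAT1/ACAT2), 2.6 mg/mL stock, diluted to 0.52 mg/mL in Tris pH 7.5 buffer. Preincubated 15 min on ice with compound (0–600 μM solutions in 20% DMSO), then 2.37 μM [1-14C]palmitoyl-CoA solution added. Product extracted and resolved by TLC with phosphoimager read-out.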

Rattus norvegicus [4] = experiment: Antidiabetic activity in diet-induced obese Sprague-Dawley rat assessed as decrease in glucose excursion at 0.3 mg/kg, po administered once daily for 3 weeks by OGTT; type: functional, organism-based; parameters: dose 0.3 mg/kg; how it was run: as §1
[5] = Clearance in Beagle dog at 5 mg/kg, iv; type: ADME, organism-based, Canis lupus familiaris; parameters: dose 5 mg/kg, route intravenous; conditions: in vivo
How it was run: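 Plasma levels by protein precipitation with acetonitrile and LC-MS/MS (linear range 5.0–5000 ng/mL); noncompartmental analysis; mean of n = 3.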

Cytochrome P450 2D6 = Cytochrome P450 2D6 (Homo sapiens, UniProt P10635); experiment: Inhibition of CYP2D6; type: ADME
Sequence of Cytochrome P450 2D6 (P10635 whole entry): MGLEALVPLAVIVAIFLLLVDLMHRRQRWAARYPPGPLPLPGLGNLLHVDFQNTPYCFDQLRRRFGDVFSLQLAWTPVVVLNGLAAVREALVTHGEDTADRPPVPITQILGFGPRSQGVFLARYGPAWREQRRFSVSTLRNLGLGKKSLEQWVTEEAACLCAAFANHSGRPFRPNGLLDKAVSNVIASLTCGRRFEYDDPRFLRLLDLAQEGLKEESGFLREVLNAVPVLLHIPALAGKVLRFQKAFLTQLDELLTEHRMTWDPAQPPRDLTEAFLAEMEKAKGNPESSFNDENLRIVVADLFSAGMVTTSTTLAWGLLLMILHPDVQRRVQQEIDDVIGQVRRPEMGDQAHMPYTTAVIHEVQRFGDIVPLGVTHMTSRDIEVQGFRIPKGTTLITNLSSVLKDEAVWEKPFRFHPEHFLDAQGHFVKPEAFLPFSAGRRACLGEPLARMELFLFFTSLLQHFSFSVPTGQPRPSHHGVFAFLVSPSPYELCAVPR

Rattus norvegicus [6] = experiment: Antiobesity activity in diet-induced obese rat assessed as reduction in body weight gain at 0.3 mg/kg, po administered once daily for 3 weeks; type: functional; parameters: scale not given: the % may be the effect or the level left; how it was run: as §2
[7] = Permeability across human Caco2 cells; type: ADME, cell-based; conditions: Caco-2, read-out: permeability
[8] = Inhibition of P-glycoprotein
Rattus norvegicus [9] = experiment: Antiobesity activity in diet-induced obese rat assessed as decrease in food intake at 0.3 mg/kg, po administered once daily for 3 weeks; type: functional; parameters: scale not given: the % may be the effect or the level left; how it was run: as §2
[10] = Volume of distribution in Hanover Wistar rat at 5 mg/kg, iv; type: ADME, organism-based; parameters: dose 5 mg/kg, route intravenous; conditions: in vivo
Rattus norvegicus [11] = experiment: Antidiabetic activity in diet-induced obese Sprague-Dawley rat assessed as effect on insulin level at 1 mg/kg, po administered once daily for 3 weeks measured after 30 mins by OGTT; type: functional, organism-based; parameters: dose 1 mg/kg
How it was run: (§3)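 DIO rats (n = 10/group) on high fat diet, dosed po once daily in Klucel suspension for 3 weeks. On day 21 an oral glucose challenge of 2 g/kg was given, and plasma insulin was measured at the 30 min time point.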

[12] = Solubility of the compound at mp 217 degC; type: physicochemical
Rattus norvegicus [13] = experiment: Antidiabetic activity in diet-induced obese Sprague-Dawley rat assessed as effect on insulin level at 3 mg/kg, po administered once daily for 3 weeks measured after 30 mins by OGTT; type: functional, organism-based; parameters: dose 3 mg/kg; how it was run: as §3
[14] = Tmax in Beagle dog at 10 mg/kg, po; type: ADME, organism-based, Canis lupus familiaris; parameters: dose 10 mg/kg, route oral; conditions: in vivo
How it was run: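 Oral gavage to rats (jugular/femoral vein-cannulated, femoral vein blood sampling) or beagle dogs, n = 3, as a 2 mg/mL suspension in 2% Klucel LF with 0.1% Tween 80 in water. Plasma extracted by acetonitrile protein precipitation and quantified by LC-MS/MS (linear 5.0–5000 ng/mL). Noncompartmental analysis; mean of 3.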

Rattus norvegicus [15] = experiment: Antiobesity activity in diet-induced obese rat assessed as reduction in body weight gain at 1 mg/kg, po administered once daily for 3 weeks; type: functional; parameters: scale not given: the % may be the effect or the level left; how it was run: as §2
[16] = Cmax in Beagle dog at 10 mg/kg, po by LC-MS/MS; type: ADME, organism-based, Canis lupus familiaris; parameters: dose 10 mg/kg, route oral; conditions: in vivo
How it was run: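 Plasma extracted by acetonitrile precipitation and quantified by LC-MS/MS (5.0–5000 ng/mL); noncompartmental PK; bioavailability relative to 5 mg/kg iv; mean of n = 3.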

[17] = Extrapolated AUC in Hanover Wistar rat at 10 mg/kg, po; type: ADME, organism-based; parameters: dose 10 mg/kg, route oral; conditions: in vivo
How it was run: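 Hanover Wistar rats (n = 3) with jugular/femoral cannulae, oral gavage of a 2 mg/mL suspension in 2% Klucel LF with 0.1% Tween 80; femoral-vein sampling, EDTA plasma, acetonitrile precipitation, LC-MS/MS (5.0–5000 ng/mL), noncompartmental analysis; F relative to 5 mg/kg iv; mean of n = 3.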

Rattus norvegicus [18] = experiment: Antiobesity activity in diet-induced obese rat assessed as reduction in body weight gain at 3 mg/kg, po qd; type: functional; parameters: scale not given: the % may be the effect or the level left
How it was run: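 Male DIO rats given 3 mg/kg po once daily for 1 week, with body weight gain followed. At study end, rats were fasted 4 h and challenged with corn oil 5 mL/kg; plasma triglycerides were measured 4 h later and compared with the vehicle group.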

hERG = hERG (Homo sapiens, UniProt Q12809); experiment: Inhibition of human ERG-mediated current expressed in CHO cells by patch clamp method; type: cell-based; conditions: CHO cells expressing human ERG
Sequence of hERG (Q12809 whole entry): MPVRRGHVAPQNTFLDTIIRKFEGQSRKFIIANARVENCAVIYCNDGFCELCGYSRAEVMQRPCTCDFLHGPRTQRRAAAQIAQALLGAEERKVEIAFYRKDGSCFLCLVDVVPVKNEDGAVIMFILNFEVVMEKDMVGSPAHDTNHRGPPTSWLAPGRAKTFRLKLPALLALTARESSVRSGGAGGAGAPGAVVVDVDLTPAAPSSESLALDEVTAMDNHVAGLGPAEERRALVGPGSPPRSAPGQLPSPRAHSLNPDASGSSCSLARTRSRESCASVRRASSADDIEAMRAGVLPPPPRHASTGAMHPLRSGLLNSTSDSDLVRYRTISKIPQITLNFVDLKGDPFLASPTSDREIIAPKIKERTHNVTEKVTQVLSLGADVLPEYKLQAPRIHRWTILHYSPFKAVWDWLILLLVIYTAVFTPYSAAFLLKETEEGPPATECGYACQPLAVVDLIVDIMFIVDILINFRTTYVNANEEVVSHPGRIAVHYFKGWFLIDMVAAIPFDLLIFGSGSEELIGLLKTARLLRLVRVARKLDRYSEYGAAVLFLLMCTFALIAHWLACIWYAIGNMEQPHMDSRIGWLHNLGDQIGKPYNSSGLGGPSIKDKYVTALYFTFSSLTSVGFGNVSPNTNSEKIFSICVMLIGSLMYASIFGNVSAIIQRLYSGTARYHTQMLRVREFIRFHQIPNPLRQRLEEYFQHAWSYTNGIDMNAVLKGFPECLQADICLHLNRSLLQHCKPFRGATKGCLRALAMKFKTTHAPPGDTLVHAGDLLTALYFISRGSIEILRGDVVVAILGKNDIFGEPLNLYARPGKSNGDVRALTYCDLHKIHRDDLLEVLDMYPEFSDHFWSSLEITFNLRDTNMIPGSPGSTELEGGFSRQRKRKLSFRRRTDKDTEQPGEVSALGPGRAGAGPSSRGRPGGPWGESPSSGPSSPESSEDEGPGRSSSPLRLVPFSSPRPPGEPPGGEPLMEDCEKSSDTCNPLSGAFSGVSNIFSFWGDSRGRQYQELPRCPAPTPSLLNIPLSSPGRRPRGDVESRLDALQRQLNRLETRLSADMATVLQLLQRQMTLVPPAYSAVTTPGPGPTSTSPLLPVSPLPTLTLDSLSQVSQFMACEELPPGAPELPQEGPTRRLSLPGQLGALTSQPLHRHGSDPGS
How it was run: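 hERG-transfected CHO cells on automated whole-cell patch clamp at a holding potential of −80 mV; 1 s depolarizing pulse at 0.1 Hz; tail current measured at −40 mV. Sequence: 0.3% DMSO vehicle, three ascending log-interval concentrations up to 30 μM or the solubility limit, then 1 μM E-4031. At least 3 cells per compound; data normalized to vehicle and fitted with the Hill equation.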

Rattus norvegicus [19] = experiment: Antidiabetic activity in diet-induced obese Sprague-Dawley rat assessed as effect on insulin level at 0.3 mg/kg, po administered once daily for 3 weeks measured after 30 mins by OGTT; type: functional, organism-based; parameters: dose 0.3 mg/kg; how it was run: as §3
[20] = Volume of distribution in Beagle dog at 5 mg/kg, iv; type: ADME, organism-based, Canis lupus familiaris; parameters: dose 5 mg/kg, route intravenous; conditions: in vivo
Cytochrome P450 3A4 = Cytochrome P450 3A4 (Homo sapiens, UniProt P08684); experiment: Inhibition of CYP3A4; type: ADME
Sequence of Cytochrome P450 3A4 (P08684 whole entry): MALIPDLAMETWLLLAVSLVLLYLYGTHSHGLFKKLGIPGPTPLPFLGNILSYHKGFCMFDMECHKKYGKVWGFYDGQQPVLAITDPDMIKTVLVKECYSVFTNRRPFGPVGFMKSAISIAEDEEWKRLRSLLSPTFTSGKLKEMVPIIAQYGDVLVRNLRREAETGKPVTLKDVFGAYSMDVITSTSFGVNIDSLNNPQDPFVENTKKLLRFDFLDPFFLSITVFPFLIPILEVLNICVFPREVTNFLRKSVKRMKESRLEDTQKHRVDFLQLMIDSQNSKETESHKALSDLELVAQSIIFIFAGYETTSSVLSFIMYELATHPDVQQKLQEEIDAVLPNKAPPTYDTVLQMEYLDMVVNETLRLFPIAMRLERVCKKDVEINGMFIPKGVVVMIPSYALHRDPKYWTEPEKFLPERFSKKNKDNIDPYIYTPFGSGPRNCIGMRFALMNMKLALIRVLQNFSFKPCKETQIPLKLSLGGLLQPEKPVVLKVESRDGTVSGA

Rattus norvegicus [21] = experiment: Antidiabetic activity in diet-induced obese Sprague-Dawley rat assessed as insulin-mediated decrease in glucose level at 3 mg/kg, po administered once daily for 3 weeks OGTT; type: functional, organism-based; parameters: dose 3 mg/kg; how it was run: as §1

Sequence of Cytochrome P450 2C19 (P33261 whole entry): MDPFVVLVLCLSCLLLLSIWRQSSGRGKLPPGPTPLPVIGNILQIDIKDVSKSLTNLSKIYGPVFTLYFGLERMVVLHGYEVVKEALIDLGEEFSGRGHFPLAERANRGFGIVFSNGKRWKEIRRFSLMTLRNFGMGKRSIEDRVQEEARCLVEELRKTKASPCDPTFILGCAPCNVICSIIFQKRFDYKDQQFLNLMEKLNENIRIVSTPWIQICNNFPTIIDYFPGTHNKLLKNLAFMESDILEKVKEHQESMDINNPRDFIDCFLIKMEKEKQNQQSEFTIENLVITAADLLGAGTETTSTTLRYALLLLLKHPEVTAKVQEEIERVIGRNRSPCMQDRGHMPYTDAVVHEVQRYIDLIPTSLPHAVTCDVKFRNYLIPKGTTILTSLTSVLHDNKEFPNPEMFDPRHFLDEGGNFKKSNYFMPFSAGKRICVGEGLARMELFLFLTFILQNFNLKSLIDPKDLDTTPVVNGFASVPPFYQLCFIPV

Structure (SMILES): O=C(Nc1ccc(C2CCN(C(=O)[C@H]3CC[C@H](C(=O)O)CC3)CC2)cc1)c1nc(-c2ccccc2)oc1C(F)(F)F
- IC50 (Cytochrome P450 2C19): > 50 µM
- Activity (Rattus norvegicus [1]): 15%
- Activity (Rattus norvegicus [2]): 19%
- IC50 [3]: 68.4 µM
- Activity (Rattus norvegicus [4]): Active
- clearance [5]: 1.3 mL/min/kg
- IC50 (Cytochrome P450 2D6): > 50 µM
- Activity (Rattus norvegicus [6]): 5%
- Papp [7]: 24.5 ×10⁻⁶ cm/s
- inhibition [8]: inactive
- Activity (Rattus norvegicus [9]): 17%
- Vd [10]: 0.27 L/kg
- Activity (Rattus norvegicus [11]): inactive
- solubility [12]: 15.4 µg/mL (≈ 27 µM)
- Activity (Rattus norvegicus [13]): inactive
- Tmax [14]: 2 h
- Activity (Rattus norvegicus [15]): 6%
- Cmax [16]: 4.7 µM
- AUC [17]: 567 µM·h
- Activity (Rattus norvegicus [18]): 4%
- IC20 (hERG): 30 µM
- Activity (Rattus norvegicus [19]): inactive
- Vd [20]: 0.38 L/kg
- IC50 (Cytochrome P450 3A4): > 50 µM
- Activity (Rattus norvegicus [21]): Active

Reference: ChEMBL document CHEMBL1764953, “Discovery of orally active carboxylic acid derivatives of 2-phenyl-5-trifluoromethyloxazole-4-carboxamide as potent diacylglycerol acyltransferase-1 inhibitors for the potential treatment of obesity and diabetes” (J Med Chem, 2011)
